# According to the RNAGym collection of RNA variant scans (doi:10.1126/science.aae0568):
# Fewer inactive variants are shown than the library holds.
# B1: tRNA (parent)
# chain: GUUCCGUUGGCGUAAUGGUAACGCGUCUCCCUCCUAAGGAGAAGACUGCGGGUUCGAGUCCCGUACGGAACG
# Variants of: B1
# Assay: yeast fitness relative to wild type (ratio to wild type); higher = fitter; tRNA-Arg(CCU), competitive growth, 37 C, YPD
# Procedure, shortened: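 A pool of Saccharomyces cerevisiae strains, each with a tRNA-Arg(CCU) gene variant at the native genomic locus, was competed in YPD at 37°C for 24 hours across six parallel replicates. The variants had been chemically synthesised at a 3% per-site mutation rate over 69 sites, and gene amplicons before and after competition were read by 100-nucleotide paired-end sequencing. Darwinian fitness relative to wild type rested on changes in genotype frequencies. Genotypes required ≥ 100 starting reads, and estimates < 0.5 were set to 0.5.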
row,Variant,yeast fitness
1,GUUCCGUUGGCGUAAAGGUAACGCGUCUCCCUCCUAAGGACAAGACUGCGGGUUCGAGUCCCGUACGGAACG,0.668
2,GUUCCGUUGGCGUAAAGGUAACGCGUCUCCCUCCUAAGGAGAAGACUCCGGGUUCGAGUCCCGUAUGGAACG,0.705
3,GUUCCGUUGGCGUAAAGGUAACGCGUCCCCCUGCUUAGGAGAAGACUGCGGGUUCGAGUCCCGUACGGAACG,≤ 0.5
4,GUUCCGUUGGCGUAAAGGUAACGCGUCACCCUCCUAAGGAGAAGACUGCGGGUUCGAGUGACAUACGGAACG,≤ 0.5
5,GUUCCGUUGGCGUAAAGGUAACGCGUCACCCUCCUAAGGAGAAGAGUGAGGGUUCGAGUCCCGUACGGUACG,≤ 0.5
6,GUUCCGUUGGCGUAAAGGUAACGCGUCCCCCUCCUAACAAGAAGACUGCGGGUUCGAGUCCCGUACGGAGCG,≤ 0.5
7,GUUCCGUUGGCGUAAAGGUAACCCGUCUUCGUCCUAAGGAGAAGACUGCGGGUUCGCGUCCCGUACGGAACG,≤ 0.5
8,GUUCCGUUGGCGUAAAGGUAACACGUCUUCCUCGUAAGGAGAAGACUGCGGGUUCGAGUCCCGUACGGAACG,0.734
9,GUUCCGUUGGCGUAAAGGUAACGCGCCUCCCUCCUAAGGAGAAGACUGCGGGUUCGAGUCCCGUACGGAUCG,0.558
10,GUUCCGUUGGCGUAAAGGAAACGCGUCUCCCUCCUAAGGAGACGACUGCGGGUUCAAGUCCCGUACGGAACG,≤ 0.5
11,GUUCCGUUGGCGUAAAGGUAACGCGUCUCCCUCCUAAGGAGAAGACUGCGGGUUCGAGUCCCCUACGGAACG,0.676
12,GUUCCGUUGGCGUAAAGGUAACGCGUCUCCCUCCUAAGAAGAAGACUGCGGGUUCGAGUGCCGUACGGAGCG,≤ 0.5
13,GUUCCGUUGGCGUAAAGGUAACGCGUCUCCCUCCUAAGAAGGAGACUGCGGGUUAGAGUCCAGUAUGGAACG,0.528
14,GUUCCGUUGGCGUAAAGGUAACGCGUCUCCCUCCCAAGGAGAAGACUGCGGGUUCGAGUCGCGUGCGGAACG,≤ 0.5
15,GUUCCGUUGGCGUAAAGGUAACGCGUCGCCCUCCUAAGGAGAAGACUGCGGGUUCGAGUCCCGUAUGGAACG,≤ 0.5
16,GUUCCGUUGGCGUAAAGGUAACCCGACUUCCUCCUAAGGAGUAGACUACGGGUUCGAGUCCCGUACGGAACG,0.557
17,GUUCCGUUGGCGUAAAGGUAACGCGUCUCCCUCCUAAGGAGAAGACUGCGGGUUCGAGUCCCGUACGUAACG,0.837
18,GUUCCGUUGGCGUAAAGGUAACGCGUCUCCCUCCUAAGGAGAAGACUGCGGGUUCGAGUCCCGUACGAAACG,1.08
19,GUUCCGUUGGCGUAAAGGUAACGCGUCACCCUCCUAAGGAGAAGACUGCGGGUUCGAGUCCCGCACGGAACG,0.568
20,GUUCCGUUGGCGUAAAGGUAACGCGUCGCCCUCCUAAGGAGAAGACGGCGGGUACGAGUCCCGUACGGAACG,0.56
21,GUUCCGUUGGCGUAAAGGUAACGCGCCUCCAUACCAAGGAGAAGACAGCGGGUUCGAGUCCCGUACGGAACG,≤ 0.5
22,GUUCCGUUGGCGUAAAGGUAACCCGUCUUCCUCCUAAGGAGAAGACUGCGGGUUCGAAUCCCGUACGGAACG,≤ 0.5
23,GUUCCGUUGGCGUAAAGGUAACCCGUCUCCCUCCUAAGGAGAAGACUGCGGGUUCGAGUCCCGUACGGAACG,0.699
24,GUUCCGUUGGCGUAAAGGUAACGCGUCACCCUCCUAAGGAGAAGUCUGAGGGUUCGAGUCCCGUAUGGAACG,≤ 0.5
25,GUUCCGUUGGCGUAAAGGUAACGCGUCCCCCUCCUAAGGAGAAGACUGCGGGUUCGAGUCCCGUACGGCACG,0.758

row,Variant,yeast fitness
1,GUUCCGUUGGCGUAAAGGUAACCCGUCUUCGUCCUAAGGAGAAGACAGCGGGUUCGAGUCCCGUACGGAACG,≤ 0.5
2,GUUCCGUUGGCGUAAAGGGAACGCGUCUCCCUUCUAAGGCAACGACUGCGGGUUCGAGUUGCGUACGGAACG,≤ 0.5
3,GUUCCGUUGGCGUAAAGGUAACGCGUCUCCCUCCUAAGGAGAAGACUGCGGAUUCGAGUCCCGUACGGACCG,≤ 0.5
4,GUUCCGUUGGCGUAAAGGUAACGCGUCUCCCGCCUAAGGAGAAGACUGCGGGUUCGAGUCCCGUACGGAACG,0.684
5,GUUCCGUUGGCGUAAAGGUAACGCGUCUCCCUCCUAAGGAGAAGACUACGGGUUCGAGUCUCGUACGGAACG,0.706
6,GUUCCGUUGGCGUAAAGGUAACGCGUCUCCCUCCUAAGGAGAAGACUGCGGGUUCGAGUCCCGUACCGAACG,0.769
7,GUUCCGUUGGCGUAAAGGUAACGCGUCUCCCUCCUAAGGAGAAGACUGCAGGUUCGAGUCCCGUACGGAACG,0.899
8,GUUCCGUUGGCGUAAAGGUAACGCCUCUCCCUCCUAAGGAGAAGAGUGCGGGUUCGAGUCCCGUACGGAACG,1.07
9,GUUCCGUUGGCGUAAAGGUAACACGUCUUCCUCGUAAGGAGAAGACUGCGGGUUCGAAUCCCGUACGGAACG,≤ 0.5
10,GUUCCGUUGGCGUAAAGGUAACGCGCCUCACUCCUAAGGAGAAGACUGCGGGUUCGAGUCCCGUACGGAACG,≤ 0.5
11,GUUCCGUUGGCGUAAAGGUAACGCGUCUCCCUCCUAAGGAGAAGACCGCGGGUUCGAGUCCCGUAUGGAACG,0.893
12,GUUCCGUUGGCGUAAAGGUAACGCGUCUCCCUCCUAAGGAGAAGACUGCGGGUUCGAGUCCCCUGCGGAACG,≤ 0.5
13,GUUCCGUUGGCGUAAAGGUAACGCGUCACCCUCCUAAGGAGAAGACUGAGGGUUCGAGUCCCGUACGGAACG,≤ 0.5
14,GUUCCGUUGGCGUAAAGGUAACGCGUCACCCUCCUAAGGAGAAGACUGGGGGUUCGAGUCCCGUACGGAACG,≤ 0.5
15,GUUCCGUUGGCGUAAAGGUAACGCAUCUCCCCCCUAAGGAGAAGACUGCGGGUUCGAGUCCCGUACGGAACG,0.889
16,GUUCCGUUGGCGUAAAGGUAACGCGUCUCCCUCCUAAGGAGAAGACCGCGGGUUCGAGUCCCGUACGGUACG,0.91
17,GUUCCGUUGGCGUAAAGGAAACGCGUCUCCCUCCUAAGGAGAAGGCUGCGGGUUCGAGUCCCGUACGGAACG,0.652
18,GUUCCGUUGGCGUAAAGGCAACGCGUCUCCCUCCUAAGGAGAAGAAUGCGGGUUCGGGUCACGUACGGACCG,0.656
19,GUUCCGUUGGCGUAAAGGUAACGCCUCUCCCUCCUAAGGAGAAGACUGCGGGUUCGAGUCCCGUACGGAACG,0.974
20,GUUCCGUUGGCGUAAAGGUAACGCGUCACCCUCCUAAGGAGAAGACUGCGGGUUCGAGUCCCGUACGGAACG,0.636
21,GUUCCGUUGGCGUAAAGGCAACGCGUCUCCCUGCUAAGGAGAGGACUGCGGGUACGAGUCCCGUACGGAACG,≤ 0.5
22,GUUCCGUUGGCGUAAAGGUAACGCGUCUCCCUCCUAAGGAGAAGACUGCGGAUUCGAGUCCCGUACGGAACG,0.827
23,GUUCCGUUGGCGUAAAGGUAACGCGACUCCCUCCUAAGGAGAAGACUGCGGGUUCGAGUCCCGUACGGAACG,0.974
24,GUUCCGUUGGCGUAAAGGUAACGCGUCUCCCUCCUAAGGAGAAGACUGCCGGUGCGAGUCCCGUACGGCACG,≤ 0.5
25,GUUCCGUUGGCGUAAAGGUAACGCGUCUCCCUCCUAACGAGAAGACUGCGGGUUCGAGUCCCGUACGGAACG,0.749

row,Variant,yeast fitness
1,GUUCCGUUGGCGUAAAGGUAACGCGUCACCCUCCUAAGGAGAAGACUGCGGGUUCGAGUCCUGUACGGAACG,≤ 0.5
2,GUUCCGUUGGCGUAAAGGCAACGCGUCUCCCUCCUAAGGAGAAGACUGCGGGUUCAAGUCCCGUACGGAACG,0.68
3,GUUCCGUUGGCGUAAAGGAAACGCGUCUCCCUCCUAAGGAGAAGAUUGCGGGUUCGAGUCCCGCACGGAACG,0.74
4,GUUCCGUUGGCGUAAAGGUAACGCGUCUCCCACCUAAGGCGAAGACUGCGGGUUCGAGUCCCCAAGGGAACG,≤ 0.5
5,GUUCCGUUGGCGUAAAGGUAACCCGUCUCCCCUCUAAGGAGAAGACUGCGGGUUCGAGUCCCGUACGGAACG,≤ 0.5
6,GUUCCGUUGGCGUAAAGGUAACGCGUCUCCCUCCCAAGGAGAAGGCUGCGGGUUCCAGUCCCCUACGGAACG,≤ 0.5
7,GUUCCGUUGGCGUAAAGGUAACGCGUCUCCCUCCUAAGGAGAAGACUGCGGGUUCGAAUCCCGUACGGAACG,0.859
8,GUUCCGUUGGCGUAAAGGUAACGCAUCACCCUCCUAAGGAGAAGACUGCGGGUUCGAGUCCCGUACGGAACG,≤ 0.5
9,GUUCCGUUGGCGUAAAGGUAACGCGUCUCCCUCCUAAGGAGAAGACCGCGGGUUCGAGUCCCGUUCGGAACG,0.727
10,GUUCCGUUGGCGUAAAGGUAACGCGUCUCCCUCCUAAGGAGAAGACUGCGGGUUCGAGUCCCAUACCGAACG,≤ 0.5
11,GUUCCGUUGGCGUAAAGGUAACGCGUCUCCCUCCUAAGGAGAAGACUGCGGGUUCGACUCACGUACGGAACG,≤ 0.5
12,GUUCCGUUGGCGUAAAGGUAACGCGUCUCCCUCCUAAGGAGAAGACAGCGGGUUCGAGUCCCGUACGGAACG,0.825
13,GUUCCGUUGGCGUAAAGGUAACCCGUCUGCCUCCUAAGGAGAAGACUGCAGGUUCGAGUCCCGUGCGGAACG,0.751
14,GUUCCGUUGGCGUAAAGGUAACGCGUCUCCCUCCUAAGGAGAAGACCGCGGGUUCGAGUCCCAUACGGAACG,0.869
15,GUUCCGUUGGCGUAAAGGUAACGCGUCUCCCUCCUAAGGAGAAGACGCCGGGUUCGAGUCCCGUACGGAACG,0.536
16,GUUCCGUUGGCGUAAAGGUAACGCGUCUCCCUCCUAAGAAGAAGAGUGCGGGUUCGAGUCCCGUACGGAACG,0.695
17,GUUCCGUUGGCGUAAAGGUAACGCGUCUCCCUCCUAAGGAGAAGACUGCGGGUUCAAGUCCCGUACGGCACG,0.753
18,GUUCCGUUGGCGUAAAGGUAACGCGUCUCCCUCCUAAGGAGAAGACUGCGGGUUCGAGUCCCGUACGAACCG,0.606
19,GUUCCGUUGGCGUAAAGGUAACGCGUCUCCCCCCUAUGGAGAAGACUGGGGGUUCGAGUCCCGUACGGAACG,0.516
20,GUUCCGUUGGCGUAAAGGUAACGCGUCCCCCUCCUAACAAGAAGACUGCGGGUUCGAGUCCCGUACGGAACG,≤ 0.5
21,GUUCCGUUGGCGUAAAGGUAACGCGUCUCCCUCCUAAGAAGGAGACUGCGGGUUAGAGUCCUGUACGGAACG,≤ 0.5
22,GUUCCGUUGGCGUAAAGGUAACGCGUCGCCCUCCUAAGGAGAAGACUGCGGGUUCGAGUCCCGUACAGAACG,0.752
23,GUUCCGUUGGCGUAAAGGUAACGCGUCUCCCUCCUAAAGAGAAGACUGCGGGUUCGAGUCCCGUGGGGAACG,≤ 0.5
24,GUUCCGUUGGCGUAAAGUUAACGCGUCUGGCUCCUAAGGAGAAGAGUGCGGGUUCGAGUCCCGUACGGAACG,≤ 0.5
25,GUUCCGUUGGCGUAAAGGAAACGCGUCUCCCUCCUAAGGAGAAGAUUGCGGGUUCGAGUCCCGUACGGAACG,1
